For 6 compounds, Activity and GI50 results are on record in ChEMBL document CHEMBL4020797, “Design, synthesis and evaluation of antitumor acylated monoaminopyrroloquinazolines” (2017).

The test system of one experiment is MDA-MB-231. As to the kind of experiment: Antiproliferative activity against human MDA-MB-231 after 72 hrs by MTT assay. The class given is functional.
Details: not given
In a few lines:
(§1)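 Triple-negative breast cancer cells were exposed to a range of compound concentrations for 72 h, and viable cells were then quantified spectrophotometrically with MTT reagent. GI50 (concentration giving 50% growth inhibition) was derived from dose-response curves by non-linear regression and reported as mean ± SD from at least two independent measurements. The highest concentration tested was 100 μM.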
A general note: Tetrazolium dyes change colour on reduction, which living cells bring about.
In the case of `O=C(Nc1ncc2c(ccc3[nH]ccc32)n1)c1ccc2ccccc2c1`, the Activity entry is “Dose-dependent effect”.

Still in this experiment, the particulars now being: MDA-MB-231, 72 h.
Broadly, the GI50 is the concentration at which growth is held to half of that of the control. Low values mean greater sensitivity of the cells, high ones lower sensitivity of the cells. The compound `CC(=O)Nc1ncc2c(ccc3[nH]ccc32)n1` came in with a GI50 of over 100 µM.
Still for that read-out and setting: under `O=C(Nc1ncc2c(ccc3[nH]ccc32)n1)c1ccc2ccccc2c1` stands 0.2 µM.
Same read-out and setting: then `CC(C)(C)C(=O)Nc1ncc2c(ccc3[nH]ccc32)n1`, with over 100 µM; and `CCC(=O)Nc1ncc2c(ccc3[nH]ccc32)n1`, with 72.8 µM; and `CCCC(=O)Nc1ncc2c(ccc3[nH]ccc32)n1`, with 3.46 µM.
Still for that read-out and setting: then `CC(C)C(=O)Nc1ncc2c(ccc3[nH]ccc32)n1`, with over 100 µM.

The next experiment relates to MDA-MB-468. As to the kind of experiment: Antiproliferative activity against human MDA-MB-468 after 72 hrs by MTT assay. The class given is functional.
Details: not given
In a few lines:
as §1
In the case of `O=C(Nc1ncc2c(ccc3[nH]ccc32)n1)c1ccc2ccccc2c1`, the Activity entry is “Dose-dependent effect”.

Staying with this experiment, now noted: MDA-MB-468, 72 h.
In the case of `CC(=O)Nc1ncc2c(ccc3[nH]ccc32)n1`, the GI50 was over 100 µM.
Still for that read-out and setting: under `O=C(Nc1ncc2c(ccc3[nH]ccc32)n1)c1ccc2ccccc2c1` stands 0.088 µM; under `CC(C)(C)C(=O)Nc1ncc2c(ccc3[nH]ccc32)n1`, over 100 µM; under `CCC(=O)Nc1ncc2c(ccc3[nH]ccc32)n1`, 28.3 µM.
On the same count and under the same terms, then `CCCC(=O)Nc1ncc2c(ccc3[nH]ccc32)n1`, with 2.02 µM; and `CC(C)C(=O)Nc1ncc2c(ccc3[nH]ccc32)n1`, with over 100 µM.
